These results are taken from PubChem BioAssay.

The source made the active and inactive calls.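 The calls were made as follows, unless noted: active = viability at or below 10% of carrier control in both of two separate runs; inconclusive = viability at or below 10% in only one of the two runs; inactive = the rest.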

The nature of experiment [1]: reducers of endogenous Her2 protein level, primary screen, SKBR3 breast tumor cells, AlphaScreen, ATP viability (AID 461;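 active = Her2 level under about 52% in both replicate screens, with viability over 70% of control, limit read from the data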;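 as to Her2 level: lower value means less Her2 protein in the cells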;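 as to viability: percent of carrier control wells set as 100% viability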). The following applies: 18-24 h, measured here: SKBR3 viability, ATP luminescence, at 10 µM.
Experiment [2] concerns the target Receptor tyrosine-protein kinase erbB-2 (Homo sapiens) (UniProt P04626). The experiment is described as above. The following applies: 18-24 h, at 10 µM, stronger effect = lower value.
Experiment [3] can be described thus: SK-BR-3 cell growth inhibitors, pilot screen, 24 h, human (AID 572).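 Also: compound exposure lasted between 18 and 24 h rather than exactly 24 h; 100% = carrier-treated control wells.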 The following applies: SK-BR-3 viability, CellTiter-Glo luminescence, at 10 µM, stronger effect = lower value.
Experiment [4] in a line: HUVEC growth inhibition – cell-based, human, primary screen (AID 575;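 active = viability at or below 30% in both replicate assays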;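 also: 100% = median of untreated cell wells with 0.1% DMSO on each plate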). The following applies: HUVEC proliferation, CellTiter-Glo luminescence, 72 h; at 10 µM; stronger effect = lower value. The procedure, abridged:
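System: primary human umbilical vein endothelial cells; Quantity: 1250 endothelial cells in each well; Buffer or medium: supplemented EBM, 2% fetal bovine serum; Doses: one dose, 10 µM final, 0.1% DMSO; Incubation: 72 h compound incubation; Technique: ATP-based CellTiter-Glo luminescent read; Evaluation: percent of median DMSO-control luminescence; Controls: vehicle and MePR control wells.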
In general terms: ATP-based viability assays read luminescence as a measure of living cells.

A short description of experiment [5]: growth inhibitors of H69AR lung tumor, primary screen, human, duplicate replicates (AID 580;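 active = viability at or under a set limit in both replicates, limit being median viability minus 3 SD, cut at about 48% in these data, passing the limit was not always enough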;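 also: 100% = mean luminescence of untreated wells and 0% = no signal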). The following applies: H69AR lung tumor cells viability, ATP luminescence, 72 h; at 10 µM; stronger effect = lower value.
Experiment [6] in a line: reversal of MRP1-mediated doxorubicin resistance, pilot screen, H69AR cells, doxorubicin co-treatment (AID 601;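 active = viability loss from added drug above about 55%, and viability with drug at most 40%, in both replicates, limit read from the data, passing the limit was not always enough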). The following applies: CellTiter-Glo, 72 h, at 10 µM; for differential viability (reversal): stronger effect = higher value.
Experiment [7] can be described thus: 384-well plate pilot, post-Golgi transport modulator project, inhibition of yeast transport mutant growth (AID 636; in the data active = inhibition above about 31%). The following applies: absorbance 615 nm, about 18 h, stronger effect = higher value.
Experiment [8] can be described thus: growth suppression of yeast trafficking mutant, preliminary HTS, modulators of trafficking downstream of Golgi apparatus project, 1536-format plate, OD 615 nm (AID 637; in the data active = inhibition above about 30%). The following applies: yeast transport mutant growth, absorbance 615 nm, 18 h; stronger effect = higher value.
The mark [9] stands for this setting: H69AR cells + 2 uM doxorubicin, measured here: viability with 2 uM doxorubicin, stronger effect = lower value.
[10] abbreviates: H69AR cells, compound alone cytotoxicity.

Receptor tyrosine-protein kinase erbB-2 (Homo sapiens), sequence (P04626 whole entry, looked up): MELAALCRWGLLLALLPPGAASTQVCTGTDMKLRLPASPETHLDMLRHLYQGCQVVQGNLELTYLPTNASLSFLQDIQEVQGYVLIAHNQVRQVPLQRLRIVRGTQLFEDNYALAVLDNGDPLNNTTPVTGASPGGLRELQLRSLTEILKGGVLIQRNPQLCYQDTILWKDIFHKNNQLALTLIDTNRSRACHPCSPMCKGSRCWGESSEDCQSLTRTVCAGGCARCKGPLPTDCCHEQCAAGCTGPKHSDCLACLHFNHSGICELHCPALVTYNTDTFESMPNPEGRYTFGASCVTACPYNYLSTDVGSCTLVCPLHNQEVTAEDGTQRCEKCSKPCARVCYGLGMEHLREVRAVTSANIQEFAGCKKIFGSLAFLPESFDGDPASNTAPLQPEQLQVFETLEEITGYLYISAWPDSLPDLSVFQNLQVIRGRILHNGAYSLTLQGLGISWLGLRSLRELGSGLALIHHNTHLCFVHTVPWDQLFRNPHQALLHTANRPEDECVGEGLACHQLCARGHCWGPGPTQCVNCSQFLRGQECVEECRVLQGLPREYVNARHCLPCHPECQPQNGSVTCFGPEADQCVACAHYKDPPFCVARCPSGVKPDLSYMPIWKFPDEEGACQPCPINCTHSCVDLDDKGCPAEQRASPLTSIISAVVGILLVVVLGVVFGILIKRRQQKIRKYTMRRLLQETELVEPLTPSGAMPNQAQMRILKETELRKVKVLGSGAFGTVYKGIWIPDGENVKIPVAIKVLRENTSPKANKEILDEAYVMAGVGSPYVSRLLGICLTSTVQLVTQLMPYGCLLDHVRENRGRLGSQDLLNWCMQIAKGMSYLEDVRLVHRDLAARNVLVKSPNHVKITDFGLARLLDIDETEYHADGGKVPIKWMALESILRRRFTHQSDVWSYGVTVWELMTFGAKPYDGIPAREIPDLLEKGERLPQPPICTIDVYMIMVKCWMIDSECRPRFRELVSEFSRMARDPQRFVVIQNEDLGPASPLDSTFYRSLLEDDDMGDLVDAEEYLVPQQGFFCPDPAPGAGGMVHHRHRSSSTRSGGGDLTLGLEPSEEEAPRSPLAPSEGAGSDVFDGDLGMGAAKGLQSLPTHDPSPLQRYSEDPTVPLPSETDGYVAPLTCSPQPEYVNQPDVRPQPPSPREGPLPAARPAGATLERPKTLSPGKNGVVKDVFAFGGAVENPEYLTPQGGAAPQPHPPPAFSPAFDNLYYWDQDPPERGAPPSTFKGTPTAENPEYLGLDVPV

In general, viability refers to a read-out of living cells in per cent, often relative to untreated cells. For orientation: inhibition means the change of the read-out against control, counted positive when it falls. Turning to `CCOC(=O)c1ccc(N2C(=O)CC(NC3CCN(C(=O)c4ccc(F)cc4)CC3)C2=O)cc1` (stereo not given), the viability in experiment [1] was 102%; in experiment [3] it was 102% (inactive); in experiment [4] it was 103% (inactive); in experiment [5], 110% (inactive); in experiment [6] (setting [9]), 96%; in experiment [6] (setting [10]), 110%. In addition, in experiment [2], the Her2 level was 126% (inactive). The differential viability (reversal) in experiment [6] (H69AR cells + 2 uM doxorubicin) is 14% (inactive). Further, the figures for the inhibition in experiment [7] and in experiment [8] were 1.45% (inactive) and -5% (inactive), respectively.
Consider `CCOC(=O)c1[nH]c2ccccc2c1NC(=O)CCN1CCN(C(=O)OCC)CC1`, for which the viability in experiment [1] is 110%; in experiment [3], 110% (inactive); in experiment [4], 81.4% (inactive); in experiment [5], 96.8% (inactive); in experiment [6] (setting [9]), 77.7%; in experiment [6] (setting [10]), 96.8%. For the same compound, the Her2 level in experiment [2] is 89.5% (inactive). The differential viability (reversal) in experiment [6] (H69AR cells + 2 uM doxorubicin) is 19.1% (inactive). The inhibition in experiment [7] is 1.84% (inactive); in experiment [8], -1.94% (inactive).
For the compound `COc1cc(OC)c(C(=O)Nc2ncn[nH]2)cc1OC`, the viability in experiment [1] was 102%; in experiment [3] it was 102% (inactive); in experiment [4] it was 95.4% (inactive); in experiment [5] it was 95% (inactive); in experiment [6] (setting [9]), 101%; in experiment [6] (setting [10]), 95%. The Her2 level in experiment [2] was 122% (inactive). Besides, the differential viability (reversal) in experiment [6] (H69AR cells + 2 uM doxorubicin) was -6.38% (inactive). The values for the inhibition in experiment [7] and in experiment [8] were 1.97% (inactive) and -6.72% (inactive), respectively.
With `CCC(C)NC(=O)C1(C)CCC(=O)N1CCc1ccc(OC)c(OC)c1` (stereo not given), the viability in experiment [1] is 104%; in experiment [3] it was 104% (inactive); in experiment [4] it was 95.4% (inactive); in experiment [5], 86.1% (inactive); in experiment [6] (setting [9]), 94.2%; in experiment [6] (setting [10]), 86.1%. Besides, in experiment [2], the Her2 level is 95% (inactive). In addition, the differential viability (reversal) in experiment [6] (H69AR cells + 2 uM doxorubicin) is -8.14% (inactive). The inhibition in experiment [7] is -1.04% (inactive); in experiment [8], -1.27% (inactive).
For `COC(=O)c1ccc(C2NC(C(=O)O)CS2)cc1` (stereo not given), the viability was 132% in experiment [1]; 132% (inactive) in experiment [3]; 102% (inactive) in experiment [4]; 89% (inactive) in experiment [5]; 97.3% in experiment [6] (setting [9]); 89% in experiment [6] (setting [10]). In experiment [2], the Her2 level is 103% (inactive). Moreover, in experiment [6] (H69AR cells + 2 uM doxorubicin), the differential viability (reversal) is -8.38% (inactive). Besides, the inhibition was -0.79% (inactive) in experiment [7] and 3.02% (inactive) in experiment [8].
In the case of `CC(C)=CC(=O)N1CCCc2ccccc21`, the viability in experiment [1] was 112%; in experiment [3], 112% (inactive); in experiment [4], 105% (inactive); in experiment [5], 98.4% (inactive); in experiment [6] (setting [9]) it was 93.2%; in experiment [6] (setting [10]) it was 98.4%. Also, the Her2 level in experiment [2] is 90% (inactive). Also, in experiment [6] (H69AR cells + 2 uM doxorubicin), the differential viability (reversal) was 5.13% (inactive). Also, the inhibition in experiment [7] was -4.53% (inactive); in experiment [8], -7.21% (inactive).
For `COc1ccccc1NC(=O)C1CC(=O)N(c2ccc(F)cc2)C1` (stereo not given), the viability is 99% in experiment [1]; 99% (inactive) in experiment [3]; 109% (inactive) in experiment [4]; 97.3% (inactive) in experiment [5]; 88.4% in experiment [6] (setting [9]); 97.3% in experiment [6] (setting [10]). Further, the Her2 level in experiment [2] is 144% (inactive). Also, in experiment [6] (H69AR cells + 2 uM doxorubicin), the differential viability (reversal) was 8.91% (inactive). Also, the inhibition in experiment [7] was 0.53% (inactive); in experiment [8], 19.2% (inactive).
For the compound `Nc1nc(N2C(=O)C3CC=CCC3C2=O)nn1-c1ccccc1` (stereo not given), the viability in experiment [1] is 101%; in experiment [3] it was 101% (inactive); in experiment [4], 105% (inactive); in experiment [5], 98.7% (inactive); in experiment [6] (setting [9]), 96%; in experiment [6] (setting [10]), 98.7%. In addition, in experiment [2], the Her2 level is 130% (inactive). Besides, the differential viability (reversal) in experiment [6] (H69AR cells + 2 uM doxorubicin) was 2.73% (inactive). For the same compound, the inhibition in experiment [7] is 1.3% (inactive); in experiment [8] it was -12.2% (inactive).
In the case of `CCOc1ccc(-c2nnn(CCC(=O)O)n2)cc1OC`, the viability in experiment [1] is 95.5%; in experiment [3], 95.5% (inactive); in experiment [4] it was 104% (inactive); in experiment [5], 102% (inactive); in experiment [6] (setting [9]) it was 89.8%; in experiment [6] (setting [10]) it was 102%. The Her2 level in experiment [2] was 84% (inactive). Further, the differential viability (reversal) in experiment [6] (H69AR cells + 2 uM doxorubicin) was 12.1% (inactive). Further, the inhibition is -4.93% (inactive) in experiment [7] and -0.16% (inactive) in experiment [8].
On to `O=c1[nH]c(NCc2ccco2)nnc1Cc1ccccc1Cl`, for which the viability in experiment [1] is 96.5%; in experiment [3], 96.5% (inactive); in experiment [4] it was 41.2% (inactive); in experiment [5] it was 13.3% (active); in experiment [6] (setting [9]), 57.8%; in experiment [6] (setting [10]), 13.3%. In addition, the Her2 level in experiment [2] was 84% (inactive). Also, the differential viability (reversal) in experiment [6] (H69AR cells + 2 uM doxorubicin) is -44.5% (inactive). Moreover, the values for the inhibition in experiment [7] and in experiment [8] were -7.67% (inactive) and 4.92% (inactive), respectively.
With `CCOC(=O)c1[nH]nc(N)c1NC(=O)c1ccc(Cl)cc1Cl`, the viability is 79.5% in experiment [1]; 79.5% (inactive) in experiment [3]; 89.9% (inactive) in experiment [4]; 87.8% (inactive) in experiment [5]; 83.8% in experiment [6] (setting [9]); 87.8% in experiment [6] (setting [10]). For the same compound, in experiment [2], the Her2 level is 120% (inactive). Further, the differential viability (reversal) in experiment [6] (H69AR cells + 2 uM doxorubicin) was 3.99% (inactive). Further, the figures for the inhibition in experiment [7] and in experiment [8] were 3.6% (inactive) and 8.89% (inactive), respectively.
As for `COc1cccc(NS(=O)(=O)c2cc(C)sc2C)c1`, the viability in experiment [1] is 93.5%; in experiment [3], 93.5% (inactive); in experiment [4], 97.5% (inactive); in experiment [5], 94.3% (inactive); in experiment [6] (setting [9]) it was 92.1%; in experiment [6] (setting [10]), 94.3%. The Her2 level in experiment [2] was 94% (inactive). Besides, the differential viability (reversal) in experiment [6] (H69AR cells + 2 uM doxorubicin) was 2.18% (inactive). The inhibition in experiment [7] is -2.89% (inactive); in experiment [8], -6.67% (inactive).
On to `Cc1cc(C)n(C(=O)CNC(=O)C2COc3ccccc3O2)n1` (stereo not given), for which the viability in experiment [1] was 122%; in experiment [3], 122% (inactive); in experiment [4], 87.2% (inactive); in experiment [5] it was 97.1% (inactive); in experiment [6] (setting [9]) it was 93.5%; in experiment [6] (setting [10]) it was 97.1%. In addition, the Her2 level in experiment [2] was 97.5% (inactive). Besides, in experiment [6] (H69AR cells + 2 uM doxorubicin), the differential viability (reversal) was 3.57% (inactive). In addition, the inhibition in experiment [7] is -4.74% (inactive); in experiment [8], -1.59% (inactive).
Take `Cc1cc(C(F)F)n2ncc(C(=O)NC3CCCCCC3)c2n1`: the viability in experiment [1] is 89.5%; in experiment [3], 89.5% (inactive); in experiment [4], 78.1% (inactive); in experiment [5] it was 89.9% (inactive); in experiment [6] (setting [9]) it was 90.2%; in experiment [6] (setting [10]), 89.9%. The Her2 level in experiment [2] is 86% (inactive). In addition, the differential viability (reversal) in experiment [6] (H69AR cells + 2 uM doxorubicin) was -0.225% (inactive). The inhibition in experiment [7] was -4.74% (inactive); in experiment [8], 8.69% (inactive).
`COc1ccccc1C1C(C(C)=O)=C(O)C(=O)N1CCc1ccccc1` (stereo not given): the viability was 93.5% in experiment [1]; 93.5% (inactive) in experiment [3]; 98.1% (inactive) in experiment [4]; 104% (inactive) in experiment [5]; 94.5% in experiment [6] (setting [9]); 104% in experiment [6] (setting [10]). Further, in experiment [2], the Her2 level is 102% (inactive). Besides, in experiment [6] (H69AR cells + 2 uM doxorubicin), the differential viability (reversal) was 9.69% (inactive). The inhibition in experiment [7] was -5.07% (inactive); in experiment [8], 3.87% (inactive).
